In ChEMBL document CHEMBL1955820, “Diazeniumdiolated carbamates: a novel class of nitric oxide donors” (Bioorg Med Chem, 2012):

What was measured:
[1] = Prodrug activation in human TERT immortalized BJ-5ta cells assessed as intracellular NO-release by measuring increase in fluorescence at 10 uM after 90 mins by DAF-FM diacetate-based fluorescence assay relative to control; type: cell-based; settings: htert-bj, 1.5 h
Procedure, shortened: (§1)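 BJ-5ta cells, grown in DMEM:199 medium (4:1) with 10% fetal calf serum, were loaded with 2.5 µM DAF-FM diacetate in HBSS for 30 min at 37 °C, 5% CO2, then rinsed into fresh HBSS. Compound in DMSO was added at 10 µM final for 90 min, with DMSO as control. Fluorescence was read at ex 485/em 525 nm. Mean of 16 independent experiments.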

[2] = system: U-937; assay: Prodrug activation in human U937 cells assessed as intracellular NO-release by measuring increase in fluorescence at 10 uM after 90 mins by DAF-FM diacetate-based fluorescence assay relative to control; type: cell-based; settings: u-937, 1.5 h
Procedure, shortened: (§2)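 U937 cells in RPMI 1640 with 10% fetal calf serum at 37 °C, 5% CO2. Probe loading used 2.5 µM DAF-FM diacetate in HBSS for 30 min. Cells were then spun down, rinsed and resuspended in fresh HBSS. Compound in DMSO was added at 10 µM final for 90 min, with DMSO as control. Fluorescence was read at ex 485/em 525 nm.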

[3] = Drug uptake in human TERT immortalized BJ-5ta cells by DAF-FM diacetate-based fluorescence assay; type: ADME, cell-based; settings: htert-bj; procedure, shortened: as §1
[4] = system: U-937; assay: Drug uptake in human U937 cells by DAF-FM diacetate-based fluorescence assay; type: ADME, cell-based; procedure, shortened: as §2
[5] = Prodrug activation in PBS assessed as production of nitrous oxide per mol of prodrug by gas chromatography in presence of GSH; settings: buffer
Procedure, shortened: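 Glutathione-activated release in pH 7.4 buffer with 3.6–3.9 mM GSH and 50 µM DTPA, argon-sparged, at 37 °C. Prodrug was injected from a 10 mM DMSO stock. N2O was measured by GC with electron capture detection on a packed ShinCarbon column: 90 to 200 °C at 20 °C/min, He carrier 30 mL/min.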

Row | Structure (SMILES) | fold change (FC) [1] | fold change (FC) [2] | Drug uptake [3] | Drug uptake [4] | Drug metabolism [5] [mol/mol]
1 | CC(=O)OCO/N=[N+](\[O-])N(C(=O)OC(C)(C)C)C(C)C | 7.29 | 5.56 | Active | Active | 
2 | CCOC(=O)N1CCN(/[N+]([O-])=N/Oc2ccc([N+](=O)[O-])cc2[N+](=O)[O-])CC1 | 5.48 | 2.64 |  |  | 
3 | CC(C)N(C(=O)OC(C)(C)C)/[N+]([O-])=N/Oc1ccc([N+](=O)[O-])cc1[N+](=O)[O-] | 49.67 | 10.5 | Active | Active | 0.02
